Assay [1] concerns Proteus vulgaris. Put plainly: Antibacterial activity against Proteus vulgaris ATCC 49132 after 16 to 20 hrs by broth microdilution method. In kind it is functional. The method in brief:
(§1)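 Broth microdilution MIC. Exponentially growing bacteria diluted in sterile liquid medium to a final inoculum of 1 × 10⁴ CFU/mL. Cultured with compound dilutions for 16-20 h; compounds tested at 100, 50, 10 and 1 µg/mL. MIC taken as the concentration giving 100% inhibition of bacterial growth.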
A general note: Broth dilution looks for growth in wells or tubes with falling amounts of substance.

Assay [2] has as its system Bacillus subtilis. Briefly: Antibacterial activity against Bacillus subtilis ATCC 6633 after 16 to 20 hrs by broth microdilution method. In kind it is functional. The method in brief: as §1
Assay [3] has as its system Streptococcus pneumoniae. Put plainly: Antibacterial activity Streptococcus pneumoniae ATCC 49619 at 1 ug/ml after 16 to 20 hrs by broth microdilution method. Type of assay: functional.
Assay [4] deals with Bacillus subtilis. Briefly: Antibacterial activity against Bacillus subtilis ATCC 6633 at 1 ug/ml after 16 to 20 hrs by broth microdilution method. In kind it is functional.
Assay [5] has as its system Salmonella typhimurium. Put plainly: Antibacterial activity against Salmonella Typhimurium at 1 ug/ml after 16 to 20 hrs by broth microdilution method. In kind it is functional, Salmonella enterica subsp. enterica serovar Typhimurium. The settings on record: Salmonella enterica.
Assay [6] deals with Streptococcus pyogenes. Briefly: Antibacterial activity Streptococcus pyogenes ATCC 19615 at 1 ug/ml after 16 to 20 hrs by broth microdilution method. In kind it is functional.
The test system of assay [7] is Salmonella typhimurium. Put plainly: Antibacterial activity against Salmonella Typhimurium after 16 to 20 hrs by broth microdilution method. In kind it is functional, Salmonella enterica subsp. enterica serovar Typhimurium. The method, boiled down:
as §1

Assay [8] concerns Listeria monocytogenes. Briefly: Antibacterial activity Listeria monocytogenes ATCC 15313 after 16 to 20 hrs by broth microdilution method. Type of assay: functional. The method, boiled down: as §1
In assay [9] the test system is Enterococcus faecalis. Put plainly: Antibacterial activity Enterococcus faecalis ATCC 29212 at 1 ug/ml after 16 to 20 hrs by broth microdilution method. Type of assay: functional.
Assay [10] relates to Pseudomonas aeruginosa. Put plainly: Antibacterial activity against Pseudomonas aeruginosa […] after 16 to 20 hrs by broth microdilution method. Type of assay: functional. Particulars: Pseudomonas aeruginosa, ATCC 13048. The method in brief: as §1
Assay [11] concerns Escherichia coli. Briefly: Antibacterial activity against Escherichia coli ATCC 25922 after 16 to 20 hrs by broth microdilution method. Particulars: Escherichia coli, ATCC 25922. Type of assay: functional. The method, boiled down: as §1
Assay [12] relates to Enterococcus faecalis. Briefly: Antibacterial activity Enterococcus faecalis ATCC 29212 after 16 to 20 hrs by broth microdilution method. Type of assay: functional. The method in brief:
as §1

Assay [13] relates to Staphylococcus epidermidis. Put plainly: Antibacterial activity against Staphylococcus epidermidis ATCC 14990 after 16 to 20 hrs by broth microdilution method. In kind it is functional. The method, boiled down:
as §1

The subject of assay [14] is Staphylococcus epidermidis. Put plainly: Antibacterial activity against Staphylococcus epidermidis ATCC 14990 at 1 ug/ml after 16 to 20 hrs by broth microdilution method. Type of assay: functional.
Assay [15] relates to Klebsiella aerogenes. Briefly: Antibacterial activity against Enterobacter aerogenes after 16 to 20 hrs by broth microdilution method. Type of assay: functional. The settings on record: Klebsiella aerogenes. The method in brief: as §1
Assay [16] has as its system Listeria monocytogenes. Put plainly: Antibacterial activity Listeria monocytogenes ATCC 15313 at 1 ug/ml after 16 to 20 hrs by broth microdilution method. Type of assay: functional.
Assay [17] has as its system Streptococcus pneumoniae. Briefly: Antibacterial activity Streptococcus pneumoniae ATCC 49619 after 16 to 20 hrs by broth microdilution method. In kind it is functional. The method, boiled down: as §1
The test system of assay [18] is Streptococcus pyogenes. Briefly: Antibacterial activity Streptococcus pyogenes ATCC 19615 after 16 to 20 hrs by broth microdilution method. In kind it is functional. The method in brief:
as §1

Molecules are shown by their SMILES. Some results are limits rather than exact numbers.

Turning to `CN[C@H](CC(C)C)C(=O)N[C@H]1C(=O)N[C@@H](CC(N)=O)C(=O)N[C@H]2C(=O)N[C@H]3C(=O)N[C@H](C(=O)N[C@H](C(=O)O)c4cc(O)cc(O)c4-c4cc3ccc4O)[C@H](O)c3ccc(c(Cl)c3)Oc3cc2cc(c3O[C@@H]2O[C@H](CO)[C@@H](O)[C@H](O)[C@H]2O[C@H]2C[C@](C)(N)[C@H](O)[C@H](C)O2)Oc2ccc(cc2Cl)[C@H]1O` [VANCOMYCIN], the MIC in [1], in [10], in assay [11] and in assay [15] was over 100 µg/mL each time. The Inhibition stood at 50% in assay [2]; 50% in [7]; 100% in assay [8]; 100% in assay [12]; 50% in [13]; 100% in assay [17]. This compound also gave an Inhibition in assay [18] of 100%. For the same compound, the inhibition at 1 µg/mL came out at 100% in assay [3]; 50% in assay [4]; 50% in [5]; 100% in [6]; 100% in assay [9]; 50% in [14]. This compound also registered an inhibition at 1 µg/mL in [16] of 100%.

By MIC is commonly meant the least concentration at which growth counts as inhibited. In general, Inhibition refers to the percentage by which the read-out fell short of the control. The inhibition is the drop in the measured response relative to a control, in per cent.

The values above are taken from ChEMBL document CHEMBL1146217, “Growth inhibition of Mycobacterium bovis, Mycobacterium tuberculosis and Mycobacterium avium in vitro: effect of 1-beta-D-2'-arabinofuranosyl and 1-(2'-deoxy-2'-fluoro-beta-D-2'-ribofuranosyl) pyrimidine nucleoside analogs” (J Med Chem, 2007).
